Results on 18 compounds are retold here after ChEMBL document CHEMBL5329183, “Naphthylthiazoles: a class of broad-spectrum antifungals” (RSC Med Chem, 2023).

Converted amounts (≈) assume the structure as drawn.

The subject of data set [1] is Escherichia coli. The data set is described as follows: Antibacterial activity against wild type Escherichia coli BW25113 assessed as inhibition of bacterial growth. Format: functional.
Another data set deals with Candida albicans. The data set is described as follows: Antifungal activity against wild type Candida albicans SC5314 assessed as inhibition of fungal growth. Format: functional.
The subject of data set [2] is Escherichia coli. The data set is described as follows: Antibacterial activity against Escherichia coli JW55031 harboring tolC mutant assessed as inhibition of bacterial growth. The format is functional.
In another data set the test system is Clostridioides difficile. The data set is described as follows: Antibacterial activity against Clostridium difficile ATCC BAA1870 assessed as inhibition of bacterial growth. The format is functional.
Another data set relates to Staphylococcus aureus. The data set is described as follows: Antibacterial activity against Methicillin-resistant Staphylococcus aureus USA300 assessed as inhibition of bacterial growth. Format: functional.
For data set [3], the system named is Aspergillus fumigatus. The data set is described as follows: Antifungal activity against Aspergillus fumigatus NR 35304 assessed as inhibition of fungal growth incubated for 24 hrs by broth microdilution method. The format is functional. In outline:
(§1)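 Broth microdilution per CLSI guidelines against clinical isolates, incubated at 35 °C for 24 h (Candida, Aspergillus) or 48 h (Cryptococcus). MIC was the lowest concentration giving 50% growth inhibition.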
(In general: In broth dilution the organism is exposed to a series of concentrations in liquid medium.)

Data set [4] has as its system Aspergillus fumigatus. The experiment in a line: Antifungal activity against Aspergillus fumigatus NR 35303 assessed as inhibition of fungal growth incubated for 24 hrs by broth microdilution method. Format: functional. In outline: as §1
Data set [5] in a line: Apparent permeability of the compound measured after 4 hrs by PAMPA assay. Format: ADME. In outline:
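PAMPA: compound was placed in pH 6.5 donor buffer across a lipid-pretreated PVDF filter from pH 7.4 acceptor buffer, and incubated 4 h at ambient temperature. Donor and acceptor amounts at start and end were measured by UV absorbance to give apparent permeability.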
In general terms: In PAMPA a lipid-coated filter parts donor from acceptor wells.

One may read the MIC as the lowest concentration found to suppress growth. Turning to `Cc1nc(-c2ccc3ccccc3c2)sc1-c1nnc(N2CCCCC2CN)o1` (stereo not given), the MIC is greater than 64 µg/mL in the data set with Escherichia coli [1]; greater than 64 µg/mL in the data set with Candida albicans; greater than 64 µg/mL in the data set with Escherichia coli [2]; 32 µg/mL (≈ 78.9 µM) in the data set on Clostridioides difficile; greater than 64 µg/mL in the data set with Staphylococcus aureus.
As to `Cc1nc(-c2ccc3ccccc3c2)sc1-c1nnc(NCCN)o1`, the MIC in the data set with Escherichia coli [1] was greater than 64 µg/mL; in the data set with Candida albicans it was 32 µg/mL (≈ 91.1 µM); with Escherichia coli [2], 64 µg/mL (≈ 182 µM); with Clostridioides difficile it was 64 µg/mL (≈ 182 µM); in the data set on Staphylococcus aureus, 32 µg/mL (≈ 91.1 µM).
For `Cc1nc(-c2ccc3ccccc3c2)sc1-c1nnc(N2CCC[C@@H]2C(N)=O)o1`, the MIC in the data set on Escherichia coli [1], in the data set with Candida albicans, in the data set on Escherichia coli [2], in the data set with Clostridioides difficile and with Staphylococcus aureus was greater than 64 µg/mL throughout.
Turning to `CCCNc1nnc(-c2sc(-c3ccc4ccccc4c3)nc2C)o1`, the MIC in the data set on Escherichia coli [1], in the data set with Candida albicans, in the data set with Escherichia coli [2], with Clostridioides difficile and in the data set with Staphylococcus aureus was greater than 64 µg/mL each time.
For the compound `CCC(C)n1ncn(-c2ccc(N3CCN(c4ccc(OCC5COC(Cn6cncn6)(c6ccc(Cl)cc6Cl)O5)cc4)CC3)cc2)c1=O` (stereo not given) [ITRACONAZOLE], the MIC in the data set on Aspergillus fumigatus [3] and in the data set on Aspergillus fumigatus [4] was 1 µg/mL (≈ 1.42 µM) throughout.
Take `Cc1nc(-c2ccc3ccccc3c2)sc1-c1nnc(N2CC[C@H](N(C)C)C2)o1`: the MIC with Escherichia coli [1] was greater than 64 µg/mL; with Candida albicans, 8 µg/mL (≈ 19.7 µM); in the data set on Escherichia coli [2], greater than 64 µg/mL; in the data set with Clostridioides difficile, greater than 64 µg/mL; with Staphylococcus aureus, greater than 64 µg/mL.
One may read the Papp as a coefficient for how fast a substance crosses the barrier. `CC(C(=O)O)c1cccc(C(=O)c2ccccc2)c1` (stereo not given) [KETOPROFEN]: the Papp at 4 h in data set [5] amounted to 10.2 ×10⁻⁶ cm/s.
For the compound `Cc1nc(-c2ccc3ccccc3c2)sc1-c1nnc(N[C@H]2CC[C@H](N)CC2)o1`, the MIC in the data set on Escherichia coli [1] is greater than 64 µg/mL; in the data set with Candida albicans, 64 µg/mL (≈ 158 µM); in the data set with Escherichia coli [2], greater than 64 µg/mL; in the data set on Clostridioides difficile, 64 µg/mL (≈ 158 µM); in the data set with Staphylococcus aureus, 64 µg/mL (≈ 158 µM).
As for `CCNc1nnc(-c2sc(-c3ccc4ccccc4c3)nc2C)o1`, the MIC with Escherichia coli [1] is greater than 64 µg/mL; with Candida albicans it was greater than 64 µg/mL; with Escherichia coli [2] it was 64 µg/mL (≈ 190 µM); with Clostridioides difficile it was 64 µg/mL (≈ 190 µM); in the data set with Staphylococcus aureus, 64 µg/mL (≈ 190 µM).
On to `Cc1nc(-c2ccc3ccccc3c2)sc1-c1nnc(N2CCC[C@H]2CO)o1`, for which the MIC in the data set with Escherichia coli [1], in the data set with Candida albicans, in the data set on Escherichia coli [2], in the data set on Clostridioides difficile and in the data set on Staphylococcus aureus was greater than 64 µg/mL in each case.
Regarding `CC(C)NCC(O)COc1cccc2ccccc12` (stereo not given) [PROPRANOLOL], the Papp at 4 h in data set [5] worked out at 76.6 ×10⁻⁶ cm/s.
With `CC(=O)NC[C@H]1CN(c2ccc(N3CCOCC3)c(F)c2)C(=O)O1` [LINEZOLID], the MIC with Escherichia coli [1] was greater than 64 µg/mL; with Escherichia coli [2], 8 µg/mL (≈ 23.7 µM); in the data set on Clostridioides difficile, 1 µg/mL (≈ 2.96 µM); in the data set with Staphylococcus aureus, 1 µg/mL (≈ 2.96 µM).
For the compound `Cc1nc(-c2ccc3ccccc3c2)sc1-c1nnc(N2CCC[C@H]2C(N)=O)o1`, the MIC in the data set on Escherichia coli [1], in the data set with Candida albicans, in the data set with Escherichia coli [2], with Clostridioides difficile and with Staphylococcus aureus was greater than 64 µg/mL throughout.
As for GENTAMICIN, the MIC with Escherichia coli [1] and in the data set on Escherichia coli [2] was less than 0.5 µg/mL each time.
Turning to `Cc1nc(-c2ccc3ccccc3c2)sc1-c1nnc(N2CC[C@@H](N(C)C)C2)o1`, the MIC is greater than 64 µg/mL in the data set with Escherichia coli [1]; 32 µg/mL (≈ 78.9 µM) in the data set with Candida albicans; 32 µg/mL (≈ 78.9 µM) in the data set on Escherichia coli [2]; 16 µg/mL (≈ 39.5 µM) in the data set with Clostridioides difficile; 4 µg/mL (≈ 9.86 µM) with Staphylococcus aureus.
For `Cc1nc(-c2ccc3ccccc3c2)sc1-c1nnc(N2CCC[C@@H]2CO)o1`, the MIC is greater than 64 µg/mL in the data set on Escherichia coli [1]; greater than 64 µg/mL with Candida albicans; greater than 64 µg/mL with Escherichia coli [2]; 16 µg/mL (≈ 40.8 µM) in the data set with Clostridioides difficile; greater than 64 µg/mL in the data set on Staphylococcus aureus.
Consider `Cc1nc(-c2ccc3ccccc3c2)sc1-c1nnc(NCC(=N)N)o1`, for which the MIC is greater than 64 µg/mL with Escherichia coli [1]; 32 µg/mL (≈ 87.8 µM) in the data set with Candida albicans; greater than 64 µg/mL with Escherichia coli [2]; 64 µg/mL (≈ 176 µM) in the data set on Clostridioides difficile; greater than 64 µg/mL in the data set with Staphylococcus aureus.
For `Cc1nc(-c2ccc3ccccc3c2)sc1-c1nnc(N2CCC(N)C2)o1` (stereo not given), the MIC was greater than 64 µg/mL in the data set with Escherichia coli [1]; 8 µg/mL (≈ 21.2 µM) with Candida albicans; greater than 64 µg/mL in the data set on Escherichia coli [2]; greater than 64 µg/mL with Clostridioides difficile; greater than 64 µg/mL with Staphylococcus aureus.
